Data as given in ChEMBL document CHEMBL1649062, “Integration of lead optimization with crystallography for a membrane-bound ion channel target: discovery of a new class of AMPA receptor positive allosteric modulators” (J Med Chem, 2011).
In brackets after ≈: the same amount, converted by molar mass. Activity calls are given as the source filed them.

Experiments:
Cytochrome P450 2C9 = Cytochrome P450 2C9 (Homo sapiens, UniProt P11712); experiment: Inhibition of human CYP2C9 by fluorescence assay; assay type: ADME
Sequence of Cytochrome P450 2C9 (P11712 whole entry): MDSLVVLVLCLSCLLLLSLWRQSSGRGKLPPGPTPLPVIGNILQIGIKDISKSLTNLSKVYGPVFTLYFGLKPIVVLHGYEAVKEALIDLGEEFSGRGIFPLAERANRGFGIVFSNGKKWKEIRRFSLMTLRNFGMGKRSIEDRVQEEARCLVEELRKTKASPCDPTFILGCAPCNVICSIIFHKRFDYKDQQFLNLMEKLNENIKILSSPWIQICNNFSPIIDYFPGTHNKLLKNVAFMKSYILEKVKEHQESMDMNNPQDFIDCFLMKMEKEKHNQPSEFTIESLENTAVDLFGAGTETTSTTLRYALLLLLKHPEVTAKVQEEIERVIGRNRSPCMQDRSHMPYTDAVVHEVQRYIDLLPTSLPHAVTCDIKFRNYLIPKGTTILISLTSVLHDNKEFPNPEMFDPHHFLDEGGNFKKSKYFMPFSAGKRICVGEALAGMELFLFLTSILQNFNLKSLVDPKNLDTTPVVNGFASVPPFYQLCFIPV
In short: (§1)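 Recombinant human CYP bactosomes (0.1 mg/mL) in 50 mM potassium phosphate pH 7.4, preincubated 10 min at 37 °C with test compound (0.1-10 μM, 7 concentrations) and fluorogenic substrate. Substrates: ethoxyresorufin 0.5 μM (1A2), FCA 50 μM (2C9), BMC 10 μM (2C19), MMC 10 μM (2D6), DEF 1 μM or 7-BQ 25 μM (3A4). Reaction started with NADPH regenerating system; metabolite formation read over 10 min. IC50 from percent of control rate; miconazole control; triplicate.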

Glutamate receptor 2 [1] = biological target: T1, Glutamate receptor 2 (Homo sapiens, UniProt P42262); experiment: Allosteric modulation of human recombinant GluA2 receptor flip isoform expressed in HEK293 cells assessed as potentiation of glutamate-induced calcium influx by Fluo-4/FLIPR method; assay type: cell-based
T1 sequence (P42262 whole entry, canonical isoform): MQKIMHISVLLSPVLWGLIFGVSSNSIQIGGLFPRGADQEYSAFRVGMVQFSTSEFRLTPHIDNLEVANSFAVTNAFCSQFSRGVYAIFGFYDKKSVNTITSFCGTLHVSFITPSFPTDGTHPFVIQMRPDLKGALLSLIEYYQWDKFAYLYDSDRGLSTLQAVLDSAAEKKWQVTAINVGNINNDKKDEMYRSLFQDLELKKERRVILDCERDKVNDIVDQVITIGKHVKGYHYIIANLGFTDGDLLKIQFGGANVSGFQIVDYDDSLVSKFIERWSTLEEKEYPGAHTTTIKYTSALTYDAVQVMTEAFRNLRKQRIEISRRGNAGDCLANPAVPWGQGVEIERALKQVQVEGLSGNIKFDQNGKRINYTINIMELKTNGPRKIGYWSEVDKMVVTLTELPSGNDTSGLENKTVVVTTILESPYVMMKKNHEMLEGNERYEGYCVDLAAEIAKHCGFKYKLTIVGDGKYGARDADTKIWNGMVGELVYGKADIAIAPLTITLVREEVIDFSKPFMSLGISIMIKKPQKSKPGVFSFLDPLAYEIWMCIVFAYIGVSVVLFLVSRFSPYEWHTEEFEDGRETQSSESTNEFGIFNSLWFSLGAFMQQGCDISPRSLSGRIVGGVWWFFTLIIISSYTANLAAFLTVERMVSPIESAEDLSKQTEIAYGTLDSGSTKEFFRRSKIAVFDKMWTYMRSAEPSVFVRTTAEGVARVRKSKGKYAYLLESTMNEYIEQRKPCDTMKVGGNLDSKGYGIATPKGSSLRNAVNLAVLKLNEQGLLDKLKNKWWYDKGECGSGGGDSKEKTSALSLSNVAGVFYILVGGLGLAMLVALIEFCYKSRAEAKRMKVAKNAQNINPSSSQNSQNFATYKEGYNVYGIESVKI
In short: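 Stable GluA2 flip (unedited) cell line grown in DMEM/F12 with 10% FBS and seeded to confluence 2-3 days before use. Cells washed in HEPES buffer (pH 7.3) and loaded with 2 μM Fluo-4 AM for 60 min at room temperature. On FLIPR, compound was added 5 min before 100 μM glutamate. pEC50 and asymptotic maximum are relative to the maximal response to cyclothiazide, n ≥ 3.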

[2] = Blood Clearance in rat at 3 mg/kg, po; assay type: ADME, organism-based; design: dose 3 mg/kg, route oral; conditions: whole blood
In short: (§2)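 Rats dosed orally at 3 mg/kg; blood sampled via the hepatic portal vein and heart. Estimated clearance derived from in vivo hepatic extraction, taking rat liver blood flow as 85 (mL/min)/kg.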

Cytochrome P450 1A2 = biological target: T2, Cytochrome P450 1A2 (Homo sapiens, UniProt P05177); experiment: Inhibition of human CYP1A2 by fluorescence assay; assay type: ADME; in short: as §1
T2 sequence (P05177 whole entry): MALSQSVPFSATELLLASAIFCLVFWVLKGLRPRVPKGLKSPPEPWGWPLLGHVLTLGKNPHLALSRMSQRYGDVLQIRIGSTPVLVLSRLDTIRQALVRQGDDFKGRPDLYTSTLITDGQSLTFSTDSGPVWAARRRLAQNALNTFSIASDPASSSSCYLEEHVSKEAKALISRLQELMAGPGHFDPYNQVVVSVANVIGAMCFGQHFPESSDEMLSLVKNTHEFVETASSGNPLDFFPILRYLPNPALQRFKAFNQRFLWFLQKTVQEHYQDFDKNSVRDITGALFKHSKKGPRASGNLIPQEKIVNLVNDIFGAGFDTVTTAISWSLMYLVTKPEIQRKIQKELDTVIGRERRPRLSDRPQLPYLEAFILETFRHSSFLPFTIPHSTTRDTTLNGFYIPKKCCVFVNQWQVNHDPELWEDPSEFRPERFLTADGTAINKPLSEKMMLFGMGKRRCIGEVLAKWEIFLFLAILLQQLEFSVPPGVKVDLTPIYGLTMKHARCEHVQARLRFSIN

Cytochrome P450 2C19 = Cytochrome P450 2C19 (Homo sapiens, UniProt P33261); experiment: Inhibition of human CYP2C19 by fluorescence assay; assay type: ADME; in short: as §1
Sequence of Cytochrome P450 2C19 (P33261 whole entry): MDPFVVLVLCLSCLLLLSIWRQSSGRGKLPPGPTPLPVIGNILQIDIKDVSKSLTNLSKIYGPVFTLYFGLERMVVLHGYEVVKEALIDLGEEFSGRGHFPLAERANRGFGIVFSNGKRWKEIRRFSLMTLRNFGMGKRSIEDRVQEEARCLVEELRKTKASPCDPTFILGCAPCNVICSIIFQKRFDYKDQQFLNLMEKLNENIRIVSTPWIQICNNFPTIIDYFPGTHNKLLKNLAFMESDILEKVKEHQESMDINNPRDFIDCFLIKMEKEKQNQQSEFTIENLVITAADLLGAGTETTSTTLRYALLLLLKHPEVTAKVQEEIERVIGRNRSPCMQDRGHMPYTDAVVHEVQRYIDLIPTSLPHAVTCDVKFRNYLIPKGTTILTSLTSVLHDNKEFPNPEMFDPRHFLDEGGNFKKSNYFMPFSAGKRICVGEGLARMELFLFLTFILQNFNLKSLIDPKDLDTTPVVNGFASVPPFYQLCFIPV

[3] = Plasma protein binding in rat at 3 mg/kg, po; assay type: ADME, organism-based; design: dose 3 mg/kg, route oral; conditions: read-out: PPB (converted)
Glutamate receptor 2 [4] = biological target: T1, Glutamate receptor 2; experiment: Allosteric modulation of human recombinant GluA2 receptor flip isoform expressed in HEK293 cells assessed as potentiation of glutamate-induced calcium influx by Fluo-4/FLIPR method relative to cyclothiazide; assay type: cell-based
In short: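 Stable GluA2 flip (unedited) cells seeded to confluence 2-3 days before assay; washed in HEPES buffer (145 NaCl, 5 KCl, 2 CaCl2, 1 MgCl2, 5.5 glucose, pH 7.3), loaded with 2 μM Fluo4-AM 60 min at room temperature. FLIPR dual addition: compound 5 min before 100 μM glutamate; fluorescence rise expressed against maximal cyclothiazide response, fitted pEC50 and Asym max; n ≥ 3.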

Brain [5] = experiment: Brain tissue binding in rat at 3 mg/kg, po; assay type: ADME, organism-based; design: dose 3 mg/kg, route oral; conditions: in vivo
[6] = Apparent permeability of the compound; assay type: ADME; conditions: not told
In short: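 Artificial membrane permeability: donor holds 10 mM sample in pH 7.05 phosphate buffer with 0.5% hydroxypropylcyclodextrin. Membrane is 1.8% phosphatidylcholine and 1% cholesterol in decane. Donor and acceptor concentrations measured by LCMS after 3 h at room temperature; permeability expressed in nm/s.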

[7] = AUC (0 to t) in rat blood at 3 mg/kg, po; assay type: ADME, organism-based; design: dose 3 mg/kg, route oral; conditions: whole blood
Cytochrome P450 2D6 = Cytochrome P450 2D6 (Homo sapiens, UniProt P10635); experiment: Inhibition of human CYP2D6 by fluorescence assay; assay type: ADME; in short: as §1
Sequence of Cytochrome P450 2D6 (P10635 whole entry): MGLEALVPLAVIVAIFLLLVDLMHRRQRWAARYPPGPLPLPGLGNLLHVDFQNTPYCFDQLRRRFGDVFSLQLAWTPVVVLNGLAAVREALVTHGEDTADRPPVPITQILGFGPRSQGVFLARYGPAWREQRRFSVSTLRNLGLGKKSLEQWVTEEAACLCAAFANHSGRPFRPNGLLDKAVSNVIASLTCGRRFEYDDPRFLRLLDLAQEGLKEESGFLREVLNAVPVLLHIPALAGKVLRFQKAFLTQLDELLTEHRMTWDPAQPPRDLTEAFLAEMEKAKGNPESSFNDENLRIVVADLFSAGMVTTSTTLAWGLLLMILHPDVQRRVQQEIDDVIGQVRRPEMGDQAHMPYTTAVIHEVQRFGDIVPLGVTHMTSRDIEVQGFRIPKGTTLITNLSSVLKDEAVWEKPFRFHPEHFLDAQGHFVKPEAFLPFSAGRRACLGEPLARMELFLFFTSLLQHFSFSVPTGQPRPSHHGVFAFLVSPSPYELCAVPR

[8] = Kinetic solubility of the compound in phosphate buffered saline of pH 7.4; assay type: physicochemical
In short: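 Kinetic solubility: 10 mM DMSO stock, 5 μL diluted to 100 μL with pH 7.4 phosphate-buffered saline, equilibrated 1 h at room temperature, filtered, filtrate quantified by calibrated flow-injection chemiluminescent nitrogen detection.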

[9] = Cmax in rat blood at 3 mg/kg, po; assay type: ADME, organism-based; design: dose 3 mg/kg, route oral; conditions: whole blood
Cytochrome P450 3A4 = Cytochrome P450 3A4 (Homo sapiens, UniProt P08684); experiment: Inhibition of human CYP3A4 by fluorescence assay; assay type: ADME; in short: as §1
Sequence of Cytochrome P450 3A4 (P08684 whole entry): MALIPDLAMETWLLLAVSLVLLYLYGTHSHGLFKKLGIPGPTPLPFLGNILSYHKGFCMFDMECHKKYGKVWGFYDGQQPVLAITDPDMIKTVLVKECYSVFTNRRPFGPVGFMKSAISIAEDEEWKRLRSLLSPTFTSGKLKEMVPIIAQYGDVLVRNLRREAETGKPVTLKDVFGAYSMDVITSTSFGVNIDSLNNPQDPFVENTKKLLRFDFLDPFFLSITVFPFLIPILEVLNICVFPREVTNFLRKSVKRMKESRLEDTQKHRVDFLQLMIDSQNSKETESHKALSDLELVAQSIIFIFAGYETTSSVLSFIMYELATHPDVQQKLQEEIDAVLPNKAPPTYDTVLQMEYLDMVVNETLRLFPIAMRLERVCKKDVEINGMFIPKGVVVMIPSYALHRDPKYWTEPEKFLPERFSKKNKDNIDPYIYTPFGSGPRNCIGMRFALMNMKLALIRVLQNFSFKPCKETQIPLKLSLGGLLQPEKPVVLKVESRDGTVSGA

[10] = Distribution coefficient, log D of the compound at pH 7.4; assay type: physicochemical; conditions: octanol/water
[11] = (§3) AUC ( 0 to t) in rat at 3 mg/kg, po; assay type: ADME, organism-based, Plasma; design: dose 3 mg/kg, route oral; conditions: plasma
[12] = Clearance in rat at 3 mg/kg, po; assay type: ADME, organism-based; design: dose 3 mg/kg, route oral; conditions: in vivo; in short: as §2
[13] = Distribution coefficient, log D of the compound; assay type: physicochemical; conditions: octanol/water
[14] = Cmax in rat at 3 mg/kg, po; assay type: ADME, organism-based; design: dose 3 mg/kg, route oral; conditions: in vivo
in vivo = conditions: rat, brain and blood, po, 3 mg/kg
Rattus norvegicus [15] = experiment: Neurotoxicity in Lister Hooded rat assessed proconvulsant effect at 150 mg/kg, ip by MEST test; assay type: toxicity, organism-based; design: dose 150 mg/kg, route intraperitoneal; conditions: in vivo
In short: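 Male Lister Hooded rats pretreated with compound, saline vehicle or picrotoxin 30 min before corneal electroshock (CC50 about 60–70 mA, 0.1 ms); tonic and tonic-clonic seizure threshold scored; brain concentrations taken from satellite rats sampled right after testing.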

[16] = Inhibition of human CYP450 by fluorescence assay; assay type: ADME
In short: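 Recombinant human CYP1A2, 2C9, 2C19, 2D6 and 3A4 bactosomes (0.1 mg/mL protein) preincubated 10 min at 37 °C in 50 mM potassium phosphate pH 7.4 with test compound (0.1–10 μM, methanol 3–4.5% final) and fluorogenic probe: ethoxyresorufin 0.5 μM (1A2), FCA 50 μM (2C9), BMC 10 μM (2C19), MMC 10 μM (2D6), DEF 1 μM or 7-BQ 25 μM (3A4). NADPH-regenerating system added; fluorescent metabolite read 10 min; rate as % control; IC50 fitted; triplicate.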

Rattus norvegicus [17] = experiment: Cognitive enhancing effect in Wistar rat assessed as reversal of scopolamine-induced amnesic deficit at 10 to 30 mg/kg, ip by passive avoidance test
Brain [18] = experiment: Drug level in Lister Hooded rat assessed per gram of tissue at 150 mg/kg, ip; assay type: ADME, organism-based; design: dose 150 mg/kg, route intraperitoneal; conditions: in vivo
In short: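 Male Lister Hooded rats pretreated 30 min before the maximal electroshock threshold test with compound or saline vehicle; picrotoxin served as positive control. Corneal current applied, CC50 about 60-70 mA, 0.1 ms. Brain levels measured in satellite rats sampled immediately after testing.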

Rattus norvegicus [19] = experiment: as §3; assay type: ADME, organism-based, Plasma; design: dose 3 mg/kg, route oral; conditions: in vivo
Brain [20] = experiment: Drug level in Lister Hooded rat assessed per gram of tissue at 3 mg/kg, ip; assay type: ADME, organism-based; design: dose 3 mg/kg, route intraperitoneal; conditions: in vivo
In short: (§4)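 Male Lister Hooded rats (n = 9-12/group) tested for reversal of a 24 h delay-induced deficit in novel object recognition. Significant doses flagged. Brain concentrations measured in the study animals at the end of the test.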

Brain [21] = experiment: Drug level in Lister Hooded rat assessed per gram of tissue at 1 mg/kg, ip; assay type: ADME, organism-based; design: dose 1 mg/kg, route intraperitoneal; conditions: in vivo; in short: as §4
Brain [22] = experiment: Drug level in Lister Hooded rat assessed per gram of tissue at 10 mg/kg, ip; assay type: ADME, organism-based; design: dose 10 mg/kg, route intraperitoneal; conditions: in vivo; in short: as §4
Brain [23] = experiment: Drug level in Lister Hooded rat assessed per gram of tissue at 0.3 mg/kg, ip; assay type: ADME, organism-based; design: dose 0.3 mg/kg, route intraperitoneal; conditions: in vivo; in short: as §4
Rattus norvegicus [24] = experiment: Cognitive enhancing effect in Wistar rat assessed as reversal of scopolamine-induced amnesic deficit at 30 mg/kg, ip by passive avoidance test

Row | IC50 (Cytochrome P450 2C9) [µM] | EC50 (Glutamate receptor 2 [1]) [µM] | CL/F [2] [mL/min/kg] | IC50 (Cytochrome P450 1A2) [µM] | IC50 (Cytochrome P450 2C19) [µM] | fraction unbound [3] | Activity (Glutamate receptor 2 [4]) [%] | Brain tissue binding (% bound) (Brain [5]) [%] | Papp [6] [×10⁻⁶ cm/s] | AUC(0-t) [7] [ng·h/mL] | IC50 (Cytochrome P450 2D6) [µM] | solubility kinetic [8] [µg/mL] | Cmax [9] [ng/mL] | IC50 (Cytochrome P450 3A4) [µM] | logD [10] | logD [13] | Cmax [14] [ng/mL] | Kp (in vivo) | Drug uptake (Brain [18]) [ng/g] | Compound | Activity (Rattus norvegicus [15]) | also measured
1 | > 10 | 100 | 13 | > 10 | > 10 | 0.067 | 75 | 95.5 | 49 | 733 | > 10 | 104 (≈ 285 µM) | 225 | > 10 | 2.6 | – | – | – | – | O=C(c1ccc(-n2nc(C(F)(F)F)c3c2COCC3)cc1)N1CCCC1 | – | –
2 | > 10 | 39.8 | 22 | > 10 | > 10 | 0.142 | 102 | 63 | 43 | 294 | > 10 | 93 (≈ 246 µM) | 131 | > 10 | 2 | – | – | – | – | CN1CCc2c(C(F)(F)F)nn(-c3ccc(CN4CCCC4=O)cc3)c2C1 | – | –
3 | > 8 | 10 | 41 | > 8 | > 8 | 0.16 | 138 | 87.9 | 47 | 972 | > 8 | 215 (≈ 588 µM) | 808 | > 8 | 2.4 | – | – | – | – | O=C1CCCN1Cc1ccc(-n2nc(C(F)(F)F)c3c2CCOC3)cc1 | – | –
4 | – | > 20 | – | – | – | 0.026 | 81 | 96.8 | 45.5 | – | – | 123 (≈ 324 µM) | – | – | – | 3.1 | 586 | 1.2 | 7168 | O=C(c1ccc(-n2nc(C(F)(F)F)c3c2CCCC3)cc1)N1CCOCC1 | Non-toxic | AUC(0-t) [11]: 1980 ng·h/mL; CL/F [12]: 14 mL/min/kg; IC50 [16]: > 10 µM; Activity (Rattus norvegicus [17]): inactive
5 | – | 25.1 | – | – | – | 0.048 | 94 | 98.2 | – | – | 6 | 138 (≈ 409 µM) | – | – | – | 3 | 50 | 1.3 | – | CN(C)C(=O)c1ccc(-n2nc(C(F)(F)F)c3c2CCCC3)cc1 | – | AUC (Rattus norvegicus [19]): 78 ng·h/mL
6 | > 10 | > 20 | 6 | > 10 | > 10 | 0.137 | 81 | 88.4 | 49.5 | 1330 | > 10 | 192 (≈ 526 µM) | 551 | > 10 | 2.4 | – | – | – | 22525 | O=C(c1ccc(-n2nc(C(F)(F)F)c3c2CCOC3)cc1)N1CCCC1 | Non-toxic | Drug uptake (Brain [20]): 983 ng/g; Drug uptake (Brain [21]): 228 ng/g; Drug uptake (Brain [22]): 2609 ng/g; Activity (Rattus norvegicus [17]): Active
7 | – | 7.94 | – | – | – | 0.021 | 112 | 99.2 | 33.5 | – | – | 103 (≈ 276 µM) | – | – | – | 2.5 | 197 | 1.6 | 5074 | CS(=O)(=O)NCc1ccc(-n2nc(C(F)(F)F)c3c2CCCC3)cc1 | Non-toxic | AUC(0-t) [11]: 416 ng·h/mL; CL/F [12]: 43 mL/min/kg; IC50 [16]: > 10 µM
8 | > 10 | 20 | 22 | > 10 | > 10 | 0.064 | 120 | 96.3 | 47 | 481 | > 10 | 207 (≈ 516 µM) | 76 | > 10 | 2.5 | – | – | – | 8988 | O=C1CCCN1Cc1c(F)cc(-n2nc(C(F)(F)F)c3c2CCOC3)cc1F | Non-toxic | Drug uptake (Brain [20]): 386 ng/g; Drug uptake (Brain [23]): 22 ng/g; Drug uptake (Brain [21]): 79 ng/g; Activity (Rattus norvegicus [24]): Active; Drug uptake (Brain [22]): 1413 ng/g
